The record followed here is ChEMBL document CHEMBL4033797, “Discovery of [ cis-3-({(5 R)-5-[(7-Fluoro-1,1-dimethyl-2,3-dihydro-1 H-inden-5-yl)carbamoyl]-2-methoxy-7,8-dihydro-1,6-naphthyridin-6(5 H)-yl}carbonyl)cyclobutyl]acetic Acid (TAK-828F) as a Potent, Selective, and Orally Available Novel Retinoic Acid Receptor-Related Orphan Receptor γt Inverse …” (J Med Chem, 2018).

Activity calls are given as the source filed them. The rule behind the calls is not given here. Where only a bound is given, the exact number is not on record here.

A short description of data set [1]: Lipophilicity, log D of the compound at pH 7.4. The format is physicochemical. The following applies: buffer.
Data set [2] deals with T1, Nuclear receptor ROR-beta (Homo sapiens, UniProt Q92753).
T1 sequence (Q92753 whole entry): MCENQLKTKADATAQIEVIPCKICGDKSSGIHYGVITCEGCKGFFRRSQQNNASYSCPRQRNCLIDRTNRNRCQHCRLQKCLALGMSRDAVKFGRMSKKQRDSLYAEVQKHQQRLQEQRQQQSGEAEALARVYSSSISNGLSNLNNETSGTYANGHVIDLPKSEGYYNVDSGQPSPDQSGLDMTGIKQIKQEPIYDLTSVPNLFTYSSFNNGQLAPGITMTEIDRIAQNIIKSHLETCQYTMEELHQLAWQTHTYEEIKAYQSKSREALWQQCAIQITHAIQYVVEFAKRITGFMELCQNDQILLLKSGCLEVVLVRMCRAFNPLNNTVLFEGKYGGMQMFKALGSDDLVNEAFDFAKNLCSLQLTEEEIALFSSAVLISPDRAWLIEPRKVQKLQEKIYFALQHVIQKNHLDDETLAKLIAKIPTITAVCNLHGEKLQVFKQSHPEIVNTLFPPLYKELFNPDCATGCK
As to the kind of experiment: Inverse agonist activity at human RORbeta expressed in human Jurkat cells assessed as inhibition of transcriptional activity after 10 mins by human IL-17 ROR response element driven-bright-glo luciferase reporter gene assay. It counts as cell-based. In outline:
(§1)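 Cell-based reporter assay in human Jurkat cells carrying human RORα or RORβ. Inhibition of transcriptional activity was read as luciferase activity and reported as IC50.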

The nature of data set [3]: MRT in mouse at 1 mg/kg, po administered via cassette dosing. The format is ADME, organism-based. The following applies: in vivo. In outline:
(§2)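 Mice received a single oral 1 mg/kg dose in cassette format. Plasma was sampled over 8 h for Cmax, Tmax, AUC0–8h, MRT and oral bioavailability (F). Values are means of three determinations.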

The target in data set [4] is T2, Nuclear receptor ROR-alpha (Homo sapiens, UniProt P35398).
T2 sequence (P35398 whole entry): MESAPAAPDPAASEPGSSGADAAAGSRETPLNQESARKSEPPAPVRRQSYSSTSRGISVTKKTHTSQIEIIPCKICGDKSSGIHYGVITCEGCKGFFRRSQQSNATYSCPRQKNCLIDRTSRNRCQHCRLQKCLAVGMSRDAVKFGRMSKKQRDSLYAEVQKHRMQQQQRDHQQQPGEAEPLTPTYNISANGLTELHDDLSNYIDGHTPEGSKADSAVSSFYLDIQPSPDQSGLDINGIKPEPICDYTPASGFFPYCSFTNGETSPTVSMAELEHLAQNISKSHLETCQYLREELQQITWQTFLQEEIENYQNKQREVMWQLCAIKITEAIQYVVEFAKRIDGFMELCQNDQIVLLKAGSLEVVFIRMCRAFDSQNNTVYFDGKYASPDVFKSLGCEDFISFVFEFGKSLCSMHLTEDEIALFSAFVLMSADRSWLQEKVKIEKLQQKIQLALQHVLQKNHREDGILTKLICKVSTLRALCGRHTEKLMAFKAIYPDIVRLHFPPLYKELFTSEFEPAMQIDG
The data set is described as follows: Inverse agonist activity at human RORalpha expressed in human Jurkat cells assessed as inhibition of transcriptional activity after 10 mins by human IL-17 ROR response element driven-bright-glo luciferase reporter gene assay. The format is cell-based. Summed up: as §1
In general terms: A reporter such as luciferase makes a cellular process visible.

In data set [5] the test system is Mus musculus. As to the kind of experiment: Anti-inflammatory activity against MOG (35 to 55 residues)-induced EAE C57BL/6 mouse model assessed as inhibition of development of clinical symptoms at 1 mg/kg, administered bid via oral gavage measured after 28 days post Mycobacterium tuberculosis H37Ra/ MOG (35 to 55 residues)/pertussis toxin immunization. It counts as functional. The following applies: C57BL/6, po, 672 h. In outline: (§3)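 Mice immunized with MOG peptide received oral drug in 0.5% methylcellulose vehicle bid for 28 days. EAE clinical score was recorded from day 0 to day 28, along with cumulative clinical score. Groups were 12 MOG-immunized mice per group plus 4 healthy controls, reported as mean ± S.E. Comparison was against vehicle-treated immunized controls by one-tailed Shirley-Williams test (p<0.025).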

Data set [6] is described as follows: Tmax in mouse at 1 mg/kg, po administered via cassette dosing. The format is ADME, organism-based. The following applies: in vivo. Summed up:
as §2

For data set [7], the system named is Mus musculus. As to the kind of experiment: Anti-inflammatory activity in activated T cell transfer po dosed mouse colitis model. It counts as functional, organism-based.
In data set [8] the test system is Mus musculus. As to the kind of experiment: Anti-inflammatory activity against MOG (35 to 55 residues)-induced EAE C57BL/6 mouse model assessed as inhibition of development of clinical symptoms at 3 mg/kg, administered bid via oral gavage measured after 28 days post Mycobacterium tuberculosis H37Ra/ MOG (35 to 55 residues)/pertussis toxin immunization. It counts as functional. The conditions noted are these: C57BL/6, po, 672 h. Summed up:
as §3

For data set [9], the system named is Mus musculus. The data set is described as follows: In vivo inverse agonist activity at RORgammat in po dosed C57BL/6 mouse assessed as inhibition of IL-23-induced IL-17A expression administered as bid. The format is functional, organism-based. In outline: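 Mice were dosed orally twice daily at 0.3, 1 and 3 mg/kg. IL-17A expression induced by IL-23 was then measured, and an effective dose was derived from the dose–response.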

Data set [10] in a line: Cmax in mouse at 1 mg/kg, po administered via cassette dosing. The format is ADME, organism-based. The arrangement: dose 1 mg/kg, route oral. The conditions noted are these: in vivo. Summed up: as §2
Data set [11] has as its system Mus musculus. The data set is described as follows: Anti-inflammatory activity against IL-23 induced po dosed mouse psoriasis model. The format is functional, organism-based.
Data set [12] in a line: AUC (0 to 8 hrs) in mouse at 1 mg/kg, po administered via cassette dosing. The format is ADME, organism-based. Also noted: time < 8 hr, dose 1 mg/kg, route oral. The following applies: in vivo. Summed up: as §2
Data set [13] in a line: Oral bioavailability in mouse at 1 mg/kg administered via cassette dosing. The format is ADME, organism-based. The following applies: in vivo. Summed up:
as §2

For data set [14], the system named is Mus musculus. The data set is described as follows: In vivo inverse agonist activity at RORgammat in po dosed C57BL/6 mouse assessed as inhibition of IL-23-induced IL-17A cytokine expression. It counts as functional.

Usually logD stands for the decadic logarithm of the distribution of all forms, ionised or not, between an organic phase and buffer at a given pH. The low end stands for a more hydrophilic compound, the high end for a more lipophilic compound. Turning to `COc1ccc2c(n1)CCN(C(=O)C1CN(CC(=O)O)C1)[C@H]2C(=O)Nc1cc(F)c2c(c1)CCC2(C)C`, the pH-dependent lipophilicity (logD) in [1] was found to be 3.39.
As for `COc1ccc2c(n1)CCN(C(=O)[C@H]1C[C@@H](C(=O)O)C1)[C@H]2C(=O)Nc1cc(F)c2c(c1)CCC2(C)C`, the logD in [1] stood at 3.39.
One may read the IC50 as the point on the concentration scale where inhibition reaches its midpoint. By MRT is commonly meant a mean duration of stay, worked out from the concentration-time curve. A word on the inhibition in vivo: it is the drop in the measured response relative to a control, in per cent. In general, Tmax refers to the time from dosing to the highest level. As usually defined, the Cmax is the peak of the concentration-time curve. For orientation: AUC(0-t) means the area under the concentration-time curve up to a stated or last time point. Higher therefore signals more exposure. As to `COc1ccc2c(n1)CCN(C(=O)[C@H]1C[C@@H](CC(=O)O)C1)[C@H]2C(=O)Nc1cc(F)c2c(c1)CCC2(C)C`, the IC50 in data set [2] and in data set [4] was ≥ 30 µM in each case. This compound also had a logD in [1] of 3.53. In [3], this compound yielded an MRT of 4.1 h. Moreover, the inhibition in vivo at 1 mg/kg in the data set on Mus musculus [5] was determined as 50%. For the same compound, in [6], the Tmax is 2.3 h. Further, the result in the data set on Mus musculus [7] and in the data set on Mus musculus [11] was Active. Moreover, in the data set with Mus musculus [8], the inhibition in vivo at 3 mg/kg stood at 44%. Besides, the inhibition entry in the data set with Mus musculus [9] was “Dose-dependent effect”. Moreover, the peak concentration (Cmax) in [10] amounted to 1560 ng/mL. In [12], this compound gave an AUC(0-t) at 8 h of 10100 ng·h/mL.
Broadly, the bioavailability is the share of a dose that reaches the circulation, judged against a reference dose that is usually intravenous. Regarding `COc1ccc2c(c1)CCN(C(=O)CCCC(=O)O)[C@H]2C(=O)Nc1cc(F)c(C(C)(C)C)c(F)c1`, the logD in data set [1] stood at 3.77. The bioavailability in [13] was found to be 62%. The compound further gave an AUC(0-t) at 8 h in data set [12] of 2840 ng·h/mL.
Compound `COc1ccc2c(n1)CCN(C(=O)CCCC(=O)O)[C@H]2C(=O)Nc1cc(F)c([Si](C)(C)C)c(F)c1` displayed a log distribution coefficient (logD) in data set [1] of 4.04. In [13], the bioavailability came out at 51%. In [12], the AUC(0-t) at 8 h stood at 2880 ng·h/mL.
For the compound `COc1ccc2c(n1)CCN(C(=O)C[C@H]1C[C@H](C(=O)O)C1)[C@H]2C(=O)Nc1cc(F)c2c(c1)CCC2(C)C`, the logD in [1] was 3.49.
In turn, `COc1ccc2c(n1)CCN(C(=O)[C@H]1C[C@H](CC(=O)O)C1)[C@H]2C(=O)Nc1cc(F)c2c(c1)CCC2(C)C` came in with a logD in data set [1] of 3.54.
Regarding `COc1ccc2c(n1)CCN(C(=O)CCCC(=O)O)[C@H]2C(=O)Nc1cc(F)c2c(c1)CCC2(C)C`, in data set [1], the logD amounted to 3.39. The same compound yielded a bioavailability in [13] of 58%. The inhibition entry with Mus musculus [14] is “Dose-dependent effect”. The compound also came in with an AUC(0-t) at 8 h in [12] of 2620 ng·h/mL.
For the compound `COc1ccc2c(c1)CCN(C(=O)CCCC(=O)O)[C@H]2C(=O)Nc1cc(F)c([Si](C)(C)C)c(F)c1`, in [1], the logD came out at 3.96. Moreover, the inhibition result in the data set on Mus musculus [14] is “Dose-dependent effect”. The ED80 in the data set on Mus musculus [14] (C57BL/6, po) worked out at 7.6 mg/kg.
Turning to `COc1ccc2c(n1)CCN(C(=O)N1CC(CC(=O)O)C1)[C@H]2C(=O)Nc1cc(F)c2c(c1)CCC2(C)C`, the logD in data set [1] was determined as 3.42.
In data set [1], `COc1ccc2c(n1)CCN(C(=O)[C@H]1C[C@H](C(=O)O)C1)[C@H]2C(=O)Nc1cc(F)c2c(c1)CCC2(C)C` returned a logD of 3.46.
In the case of `COc1ccc2c(n1)CCN(C(=O)C[C@H]1C[C@@H](C(=O)O)C1)[C@H]2C(=O)Nc1cc(F)c2c(c1)CCC2(C)C`, the log distribution coefficient (logD) in [1] was 3.51.
`COCC(C)(C)c1c(F)cc(NC(=O)[C@H]2c3ccc(OC)cc3CCN2C(=O)CCCC(=O)O)cc1F`: the logD in data set [1] was found to be 3.16. This compound registered a bioavailability in data set [13] of 78%. This compound also showed an AUC(0-t) at 8 h in data set [12] of 389 ng·h/mL.
`COc1ccc2c(c1)CCN(C(=O)CCCC(=O)O)[C@H]2C(=O)Nc1cc(F)c2c(c1)CCC2(C)C` returned a logD in data set [1] of 3.37. In addition, the bioavailability in data set [13] amounted to 91%. Besides, the inhibition entry with Mus musculus [14] was “Dose-dependent effect”. Besides, in [12], the AUC(0-t) at 8 h stood at 3440 ng·h/mL.
